Here are results for 4 compounds from article PMC6300136 (Cancer chemotherapy and pharmacology, 2011).

The Cmax is the maximum level reached in the sampled fluid or tissue. What is called Tmax is the time from dosing to the highest level. A word on the half-life: it is the time needed for the level to fall by half in the phase considered.

The structures appear in SMILES notation. Where “and” joins values, the source holds several entries; their conditions need not be identical. Equal values may be shown once. Entries after “also recorded” stand apart in the source; their conditions may differ. Read-outs that look alike come from different tables or passages of the source.

One data set has as its system tumor cell growth. The conditions noted are these: inhibition of tumor cell growth in vitro; cited from earlier work.
The format of data set [1] is in vivo, rhesus monkeys (Macaca mulatta). Put shortly: (§1)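 Five adult male rhesus monkeys (7.3–14.9 kg) were fasted ≥6 h before and 2 h after dosing and given IV ondansetron 0.1 mg/kg (max 2 mg) beforehand. A single dose of test compound, 6 mg/kg (human equivalent 120 mg/m2) in 5% DMSO/0.9% saline, was infused over 1 h through a central venous catheter, with IV fluid hydration during and after.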

The conditions of data set [2]: cited from earlier work.
Data set [3] can be described thus: Stability of satraplatin spiked plasma at room temperature. The format is in vitro ADME.
Data set [4] in a line: Plasma ultrafiltrate pharmacokinetics of satraplatin. The format is in vivo, rhesus monkeys (Macaca mulatta). Put shortly: as §1
The nature of data set [5]: Tolerability of a single IV dose of satraplatin in non-human primates. The conditions noted are these: single 120 mg/m^2 (6 mg/kg) IV dose over 1 h in NHP. In kind it is in vivo, rhesus monkeys (Macaca mulatta). The procedure, abridged: as §1
For data set [6] the following is noted: carboplatin administration every 4 weeks; cited from earlier work.
The conditions of data set [7]: brain microdialysis in the same NHP model; cited from earlier work.
The conditions of data set [8]: cited from earlier work. The source holds these as a separate data set.
The mark [9] stands for this setting: CSF from intralumbar catheter, animal 1, 6 mg/kg IV over 1 h.
[10] abbreviates: plasma UF, individual animal, 6 mg/kg IV over 1 h, 6 mg/kg.

For the compound `N.NC1CCCCC1.[Cl-].[Cl-].[Pt+2]` [JM-118], the “potency relative to parent drug satraplatin” value in the data set on tumor cell growth was “up to 16 fold”.

Consider `CC(=O)[O][Pt]([NH2])([Cl])([Cl])([NH]C1CCCCC1)[O]C(C)=O` [Satraplatin, (OC-6–43)-bis(acetato)amminedichloro(cyclohexylamine)platinum], for which the Cmax in [1] (setting [9]) was 0.62 µM; in data set [1] (read-out: Cmax, median (range), CSF, median (range) of NHP) it was 0.09 µM; in [4] (setting [10]) it was 10.6 µM and 10.4 µM and 5.7 µM and 6.9 µM and 8.3 µM. For the same compound, the Tmax is 1.1 h in data set [1] (setting [9]); 1.1 h and 1.0 h and 0.5 h in data set [4] (plasma UF, individual animal, 6 mg/kg (120 mg/m^2) IV over 1 h, time after start of infusion, 6 mg/kg). Besides, the “Ratio AUC0–48h CSF: AUC0–48h plasma UF” value in [1] (CSF penetration, individual animal, 6 mg/kg IV over 1 h, 6 mg/kg) is 7.4% and 4.6% and 2.2% and 3.9%. In addition, the “AUC0–48h” value in data set [1] (CSF, individual animal, 6 mg/kg IV over 1 h, 6 mg/kg) was 2.43 µM·h and 1.26 µM·h and 0.49 µM·h and 1.14 µM·h; in [4] (setting [10]) it was 33.2 µM·h and 27.4 µM·h and 22.6 µM·h and 29.2 µM·h. Also, the “AUC0–48h, median (range)” value is on record as 1.2 (0.49–2.43) μM h in [1] (CSF, median (range) of NHP) and 29.2 (22.6–33.2) μM h in data set [4] (plasma UF, median (range) of 5 NHP, 6 mg/kg IV over 1 h). The “AUC0–48 for CSF, median (range)” value in [1] (CSF, median, unit as printed in the results text) is 1.2 µM. Further, the “CSF penetration (Ratio AUC0–48h CSF: AUC0–48h plasma UF), median (range)” value in [1] (median (range) of NHP) is on record as 4.3 (2.2–7.4) %. The accumulation factor in [2] (daily dosing in clinical trials) is on record as at most 4.1. The half-life in [2] (human phase I trials after oral dosing, mean) is 7 h. Further, in [3], the “stability of spiked plasma” value is “at least 2 h”. In addition, in data set [4] (plasma UF exposure, NHP IV versus human oral), the “AUC0–24h in NHP after IV relative to humans at equivalent oral doses” value is recorded as “approximately 20 fold”. For the same compound, the Cl in data set [4] (plasma UF, individual animal, dose/AUC0–inf, 6 mg/kg IV over 1 h) was 5.67 mL/min/kg and 5.17 mL/min/kg and 6.17 mL/min/kg and 6 mL/min/kg. Also, the T½ in data set [4] (plasma UF, individual animal, terminal half-life, 6 mg/kg IV over 1 h, 6 mg/kg) was 13.4 h and 19.5 h and 18.8 h and 17.4 h and 25 h. Also, the “Cl, median (range)” value in data set [4] (plasma UF, median (range) of 5 NHP) is 0.36 (0.31–0.37) l/h/kg. Moreover, the “Tmax, median (range)” value in data set [4] (plasma UF, median (range) of 5 NHP, 6 mg/kg IV over 1 h, after start of infusion) was 1.0 (0.5–1.1) h. The “AUC0–inf, median (range)” value in [4] (plasma UF, median (range) of 5 NHP, extrapolated to infinity) is 32.1 (24.7–38.2) μM h. Further, the “T½, median (range)” value in [4] (plasma UF, median (range) of 5 NHP, terminal half-life) was 18.8 (13.4–25) h. Moreover, in data set [5], the Tolerability entry is on record as “well tolerated; also recorded: no adverse clinical or laboratory sequelae”.

In the case of `N.N.O=C([O-])C1(C(=O)[O-])CCC1.[Pt+2]` [carboplatin], the incidence of anaphylaxis in data set [6] is at most 22%. The CNS penetration in data set [7] is listed as under 5%. In addition, the CSF penetration in data set [8] (non-human primate model) is given as 2.6%.

Take `N.N.[Cl][Pt][Cl]` [cisplatin]: the CSF penetration in [8] (in vivo) was 3.7%.
